In PubChem BioAssay AID652279 (Broad Institute, 2013):

system: T. cruzi CAI/72 in J774 macrophages, trypomastigote emergence, microscopy; assay: intracellular T. cruzi relapse after drug removal – imaging, CAI/72 strain, J774 macrophages, dry powder, mechanism study, late-stage follow-up (AID 652279); settings: hits give high values
Method in brief: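 Material: Irradiated (9000 rad) J774 macrophages infected with T. cruzi CAI/72; Timing: 1-week or 3-week dosing, then 31-day or 17-day drug-free follow-up; Technique: daily light-microscopy check for trypomastigote emergence.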

SMILES | slope of emergence day vs concentration
CC(C)N1C[C@@H](CN(C)Cc2ccc(Oc3ccccc3)cc2)Oc2c(NC(=O)c3ccncc3)cccc2C1=O | 5.84
CC(C)N1C[C@@H](CN(C)Cc2ccc(Cl)cc2)Oc2c(NC(=O)c3ccncc3)cccc2C1=O | 2.21
CN(C)CC#Cc1cccc(-c2nc(C(=O)N[C@@H]3CCN(Cc4ccccc4)C3)cc3c2[C@@H](CCO)N(S(=O)C(C)(C)C)C3)c1 (stereo partly specified) | 2.02
CC(C)N1C[C@@H](CN(C)CCc2ccc(Cl)c(Cl)c2)Oc2c(NC(=O)c3ccncc3)cccc2C1=O | 6.4
CC(C)N1C[C@@H](CN(C)Cc2ccc(Cl)cc2)Oc2c(NC(=O)c3ccncc3)cc(F)cc2C1=O | 2.15
CC(C)N1C[C@@H](CN(C)CCc2ccc(Cl)cc2)Oc2c(NC(=O)c3ccncc3)cccc2C1=O | 6.07
CN(C)CC#Cc1cccc(-c2nc(C(=O)NCc3ccc4c(c3)OCO4)cc3c2[C@@H](CCO)N(S(=O)C(C)(C)C)C3)c1 (stereo partly specified) | 4.35
CC(C)N1C[C@@H](CN(C)Cc2ccc(Cl)c(Cl)c2)Oc2c(NC(=O)c3ccncc3)cccc2C1=O | 6.07
CN(C)C(=O)c1cccc(-c2ccc([C@H]3[C@H](CO)N4CCCCN(C(=O)C5CCC5)C[C@@H]34)cc2)c1 | 1.4
CC(C)N1C[C@@H](CN(C)Cc2ccc(Cl)cc2)Oc2c(C(=O)Nc3ccncc3)cccc2C1=O | 4.59
CC(C)N1C[C@H](CN(C)Cc2ccc(Cl)cc2)Oc2c(NC(=O)c3ccncc3)cccc2C1=O | 2.02
